Screening data deposited in PubChem BioAssay by The Scripps Research Institute Molecular Screening Center.
TAAR1 antag – antagonists of human TAAR1. Q96RJ0. CHO RD-HGA16 TAAR1, Fluo-8 calcium fluorescence, antagonist. inhibition, % at 3 µM. 1.5% of 360,000 active;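 active means inhibition above a per-plate cutoff, the mean inhibition of test compounds on that plate plus 3 SD, cut at about 49% in these data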
Target sequence (Q96RJ0 whole entry, looked up): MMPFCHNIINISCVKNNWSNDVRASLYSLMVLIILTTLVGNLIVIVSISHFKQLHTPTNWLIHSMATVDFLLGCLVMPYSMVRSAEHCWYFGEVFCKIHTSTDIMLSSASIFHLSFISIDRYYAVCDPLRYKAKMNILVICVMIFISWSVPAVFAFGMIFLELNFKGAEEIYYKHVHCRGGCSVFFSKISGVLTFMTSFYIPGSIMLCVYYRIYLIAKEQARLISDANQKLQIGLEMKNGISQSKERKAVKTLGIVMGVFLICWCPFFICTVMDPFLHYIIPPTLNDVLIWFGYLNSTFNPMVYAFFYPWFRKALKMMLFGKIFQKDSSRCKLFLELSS
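Material: RD-HGA16 CHO cells with stable hTAAR1 and Gα16; Dosing: single nominal final test compound concentration of 3 µM; Schedule: seeding 17-24 h prior, 75-min 37 °C, 30-min RT dye loading; Detection: kinetic Fluo-8 calcium fluorescence measurement; Measure: % inhibition from peak post-agonist over basal fluorescence ratio; Benchmarks: vehicle and agonist controls.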
OX1R antag-1 – antagonists of human orexin 1 receptor; CHO/OX1R cells, Fluo-8 calcium fluorescence, orexin A; 0.43% of 330,000 active; inhibition, % at 5 µM;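 active means inhibition above its plate's threshold, mean inhibition of all tested compounds on the plate plus 3 SD, cut at about 37% in these data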
GalR3 antag – antagonists of human GalR3. inhibition, % at 3 µM. HEK293 GalR3-CNG cAMP membrane potential fluorescence; galR3 body fused to GalR1 C-terminus. AID 651719. 0.44% of 360,000 active. O60755;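 active means inhibition above the screen-wide average plus 3 SD, cut at about 13% in these data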;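 further: forskolin and galanin both at EC90 stimulate the cells; cAMP rise reported by CNG channel membrane potential dye signal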
Target sequence (O60755 1-299 limits assumed): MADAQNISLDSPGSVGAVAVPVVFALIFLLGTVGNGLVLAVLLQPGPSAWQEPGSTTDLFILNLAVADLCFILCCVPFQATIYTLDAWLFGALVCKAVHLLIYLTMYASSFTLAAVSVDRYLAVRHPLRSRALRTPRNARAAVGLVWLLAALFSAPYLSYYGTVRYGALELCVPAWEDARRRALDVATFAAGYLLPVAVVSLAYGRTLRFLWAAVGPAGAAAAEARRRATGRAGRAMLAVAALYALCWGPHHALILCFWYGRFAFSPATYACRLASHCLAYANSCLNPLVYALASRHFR
CHO parental Ca – signal in parental CHO cells, OX1R antagonist counter-screen; parental CHO-K1, ATP-induced calcium, Fluo-8 fluorescence; inhibition, % at 5.6 µM; AID 463079; 0.63% of 330,000 active;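 active means inhibition above that plate's mean sample inhibition plus 3 SD, cut at about 26% in these data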
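Material: parental CHO cells / Compound: single nominal dose of 5.6 µM per compound / Signal: Fluo-8 fluorescence / Replicates: singlicate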
TAAR1 agonist – human TAAR1 agonism | Q96RJ0 | CHO RD-HGA16 TAAR1, Fluo-8 calcium fluorescence; vehicle wells 0%, saturating PEA agonist 100% | activation, % at 3 µM | 0.99% of 360,000 active | AID 624467;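 active means activation above the mean activation of all test compounds in the run plus 3 SD, cut at about 38% in these data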
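Test system: RD-HGA16 (CHO) cells co-expressing Gα16 and hTAAR1 / Benchmarks: DMSO vehicle as 0%, PEA at EC100 as 100% / Repeats: no replicates (n 1) / Measure: % activation from peak over basal fluorescence ratio, DMSO-to-PEA scaled / Timing: 17-24 h plating, Fluo-8 75 min 37 °C, 30 min RT / Technique: kinetic Fluo-8 calcium fluorescence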
OX1R antag-2 – OX1R (human) antagonism. O43613. OX1R-expressing cells, FRET antagonist read-out. inhibition, % at 6.6 µM. 1.8% of 330,000 active; in the data active means inhibition mostly above about 38%, no sharp cut-off; inactive means mostly below about 40%
OX1R HTRF conf – confirmation of human orexin 1 receptor antagonists, HTRF format | 49% of 1,800 active | OX1R-expressing cells, HTRF antagonist assay | inhibition, % at 6.6 µM | AID 492964 | shares compounds with OX1R antag-2; in the data active means inhibition above about 55%;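 further: CHO cells expressing OX1R stimulated with orexin A at about EC80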
CHO-K1 HTRF – counter-screen for OX1R antagonists: effect in parental CHO-K1 cells; shares compounds with OX1R antag-2; HTRF counterscreen; 48% of 1,800 active; inhibition, % at 6.6 µM; in the data active means inhibition above about 17%
A number is an active result; - = inactive; . = no result given. Most compounds without a hit are left out; they make up all but 4.3% or so of the library.

SMILES	TAAR1 antag	OX1R antag-1	GalR3 antag	CHO parental Ca	TAAR1 agonist	OX1R antag-2	OX1R HTRF conf	CHO-K1 HTRF
Cc1n[nH]c(C)c1N1C(=O)c2cccc3c(Br)ccc(c23)C1=O	-	-	-	-	-	79.7	-	40.0
CC(=O)Oc1cccc2c1C(=O)c1c(OC(C)=O)cc(C(=O)O)cc1C2=O	-	-	-	-	-	95.1	56.0	112.2
CCCCN(C(=O)c1cc(-c2ccco2)nc2ccccc12)c1c(N)n(CCC)c(=O)[nH]c1=O	-	-	-	-	-	-	.	.
COCCCn1cnc2oc3nc4ccccc4nc3c2c1=O	-	-	-	-	-	85	67	107
Cc1cc2c(c(=O)o1)[C@@]1(C(=O)N(C)c3ccccc31)C1=C(CC3(CCCCC3)OC1=O)O2	-	.	-	.	-	.	.	.
CC(C)c1nn2c(N)c(/C=C3\C=Nc4ccccc43)c(=O)nc2s1	-	-	-	-	-	82	66	-
Cc1[nH]c2ccc(C(=O)NCCCN3CCOCC3)cc2c1C	-	-	-	-	-	-	.	.
CCN(CC)CCNC(=O)C(=O)NCC1OCCN1S(=O)(=O)c1ccc([N+](=O)[O-])cc1 (stereo not drawn)	-	-	-	-	-	92	-	64
CCN(CC(=O)NCc1cccs1)S(=O)(=O)c1ccccc1Cl	-	-	-	-	-	-	.	.
CCOC(=O)N1CCN(C2=C(NS(=O)(=O)c3ccc(C)cc3)C(=O)c3ccccc3C2=O)CC1	-	-	-	-	-	82.7	57.7	90.8
COc1ccc(-n2nc(C(N)=O)c(O)cc2=O)cc1	-	-	-	-	-	-	.	.
O=[N+]([O-])c1cccc(-c2nnc(C3CC3)o2)c1	-	-	-	-	-	-	.	.
Cc1ccc(S(=O)(=O)C[C@@H]2OC[C@H](Cc3ccccc3)N2S(=O)(=O)c2ccc(C)cc2)cc1	-	.	-	.	-	.	.	.
CC1=NN(C(N)=S)C(=O)C1N=Nc1ccccc1C (stereo not drawn)	-	-	-	-	-	96	-	17
COc1ccc(S(=O)(=O)Nc2cc3c4c(c2)CCN4C(=O)CC3)cc1	-	-	-	-	-	-	.	.
CN(C)CCNC(=O)C(=O)NCC1OCCN1S(=O)(=O)c1ccc([N+](=O)[O-])cc1 (stereo not drawn)	-	-	-	-	-	89	-	60
O=C(N/N=C/c1cccc([N+](=O)[O-])c1)c1cccc2cc[nH]c12	-	-	-	-	-	-	.	.
CCn1c2ccccc2c2cc(NC(=O)COc3ccccc3OC)ccc21	-	-	-	-	-	101.3	78.7	21.5
CCC1CN(C(=O)N2CCC(C(=O)NCc3ccccc3OC)CC2)c2ccccc2O1 (stereo not drawn)	-	-	-	-	-	-	.	.
O=Nc1c(-c2ccccc2)cc2ccccn12	-	-	-	-	-	152.5	63.9	86.4
COC(=O)[C@]12C[C@H](CC(=O)NCCc3ccccc3OC)C(=O)N(CCC3=CCCCC3)C1=C[C@H](C(C)(C)C)O[C@@H]2C	-	.	-	.	-	.	.	.
O=C(CSc1nnc2ccccn12)NNC(=O)c1ccc([N+](=O)[O-])cc1	-	-	-	-	-	97	-	36
COc1ccccc1-c1oc2ccccc2c1C#CC(C)(C)O	-	-	-	-	-	-	.	.
NC(=O)CC(NC(=O)Cc1cccc2ccccc12)c1ccc(NCCN2CCCC2)c([N+](=O)[O-])c1 (stereo not drawn)	-	-	-	-	-	84	-	-
Cc1cc(C)cc(NC(=O)C2COc3ccccc3O2)c1 (stereo not drawn)	-	.	-	.	-	.	.	.
SMILES	TAAR1 antag	OX1R antag-1	GalR3 antag	CHO parental Ca	TAAR1 agonist	OX1R antag-2	OX1R HTRF conf	CHO-K1 HTRF
COc1ccc2cc(C(=O)C3CCCN(C(=O)c4cnccn4)C3)ccc2c1 (stereo not drawn)	-	-	-	-	-	97.2	-	-
O=C(c1ccc([N+](=O)[O-])cc1[N+](=O)[O-])N1CCCC1	-	-	-	-	-	112	-	46
Cc1c(C(=O)Nc2nccs2)oc2c(Cl)cccc12	-	-	-	-	-	77	67	-
COc1ccc(NC(=O)CSc2nnc(-c3ccccc3)n2N)cc1	-	-	-	-	-	-	.	.
O=C(Nc1ccc(F)cc1)Nc1nnc(Cc2ccccc2)s1	-	-	-	-	-	-	.	.
CCC(C)NC(=O)C(Cc1ccccc1)NS(=O)(=O)c1cccc2nsnc12 (stereo not drawn)	-	-	-	-	-	152.6	55.4	-
Cc1cc(=O)n2[nH]c(=O)c(N=Nc3ccccc3)c2[nH]1	-	-	-	-	-	126.2	-	58.2
O=C(c1ccc(F)cc1)N1CCN(C(=O)c2ccc([N+](=O)[O-])cc2)CC1	-	-	-	-	-	86	-	34
O=C(c1ccc(Br)cc1)N1CCN(c2ccccn2)CC1	-	.	-	.	-	.	.	.
Cc1ccnc(Sc2ccc([N+](=O)[O-])cn2)n1	-	-	-	-	-	77	71	71
CCN(CC)c1ccc2cc(C(C)=O)c(=O)oc2c1	-	-	-	-	-	96	-	-
CCN=C(N/N=C/c1ccc([N+](=O)[O-])cc1)SC	-	-	-	-	-	88	-	51
Cn1nccc1C(=O)N1CCC(Cc2ccccc2)CC1	-	-	-	-	-	-	.	.
COc1ccc(-c2ccc(C(=O)NCc3ccc(F)c(F)c3)c3occc23)c(C)c1	-	.	-	.	-	.	.	.
CCOc1ccc(NC(=O)Cn2nnc(-c3ccc(C(N)=O)cc3)n2)cc1S(=O)(=O)N1CCCC1	-	.	-	.	-	.	.	.
COc1cc(CCNC(=O)c2ccccc2NC(=O)C2=C(C)OCCS2)cc(OC)c1OC	-	-	-	-	-	-	.	.
O=C1c2ccc([N+](=O)[O-])cc2C(=O)N1c1ccc([N+](=O)[O-])cn1	-	-	-	-	-	95	-	63
CCC1(c2ccc(F)cc2)NC(=O)N(CC(=O)N2CCN(S(=O)(=O)c3ccc(C)cc3C)CC2)C1=O (stereo not drawn)	-	.	-	.	-	.	.	.
C/C(=N\NC(=O)c1ccccc1)c1ccccc1F	-	-	-	-	-	-	.	.
